In the library only some 3.9% were active in any assay of this set; here they are far more common.
HSF1 inhib: HSF1 inhibition; NIH3T3-HGL HSE-luciferase, MG132-induced, luminescence 8 h; hits give low values; AID 2098; activity change, negative = inhibition, % at 7.5 µM (by protocol); 300,000 compounds, 0.77% hits;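 active = more than half of replicate wells show activity change below -50%, luminescence cut by over half; inconclusive = some wells, but at most half, below -50%; inactive = no replicate well below -50%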;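 note: luciferase reports HSF-1 transcriptional activity via heat shock element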
DNA FID counter-1: displaces DNA intercalator in HCV helicase counter-screen; inhibition, % at 7.9 µM; 290,000 compounds, 0.17% hits; DNA fluorescent intercalator displacement, fluorescence;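 note: higher means more ethidium bromide displaced from hairpin DNA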
HSF1 activator: increases HSF-1 driven luciferase reporter signal. NIH3T3-HGL HSF-1 luciferase reporter, MG132, 8 h; 100% = twice DMSO control signal. activation, % at 9 µM. 300,000 compounds, 1.7% hits;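 active = mean replicate activation of at least 50% with a set share of replicates each reaching 50%; inconclusive = only one of those two conditions met; inactive = mean below 50% and too few replicates reaching it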
HSP90 refold inh: blocks HSP90-mediated luciferase refolding in reticulocyte lysate; Rabbit reticulocyte lysate, luciferase refolding luminescence, 3 h; inhibition, % at 5.6 µM; 290,000 compounds, 0.91% hits;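 active = inhibition above the screen-wide mean plus 3 SD, computed separately per campaign, cut at about 16% in these data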;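 note: inhibitors lower the luminescence because luciferase stays unfolded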
NS3 helicase inh: blocks Hepatitis C virus NS3 helicase unwinding; inhibition, % at 10.9 µM; 290,000 compounds, 0.56% hits; NS3 helicase DNA unwinding, Cy5 molecular beacon fluorescence; AID 1800;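 active = inhibition above the mean of all tested compounds plus 3 SD, set per campaign, cut at about 35% in these data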
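Compound dosing – single dose, 10.9 µM nominal final, DMSO 0.8% final · System – NS3 helicase fragment of HCV · Buffer or medium – MOPS pH 6.5, MgCl2, DTT, Tween20, BSA · Signal – Cy5 beacon fluorescence read at start and 1 h · Also added – annealed dual-labelled DNA beacon duplex, ATP-started · Schedule – 1 h at 25 °C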
HCV core dimer: HCV core protein dimerization inhibition | TR-FRET GST/Flag-core106 dimerization, 1536-well | inhibition, % at 5 µM | 300,000 compounds, 0.33% hits;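 active = inhibition above the mean of all tested compounds plus 3 SD, set per screening campaign, cut at about 45% in these data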
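Assay system – GST-tagged and Flag-tagged HCV core protein residues 1-106 · Quantity – core106 proteins, GST 13.5 nM and Flag 17 nM · Benchmarks – unlabelled core106 and no-GST-core106 wells · Read-out basis – percent inhibition of core106 dimerization signal · Detection – time-resolved FRET, ex 340 nm, em 617 and 671 nm · Schedule – 4 h at 22.5 °C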
HSP90 inh confirm: HSP90 inhibition, confirmation assay. shares compounds with HSP90 refold inh. rabbit reticulocyte lysate, luciferase refolding luminescence, 3 h. inhibition, % at 5.9 µM. 2,300 compounds, 64% hits; in the data active = inhibition above about 18%
FLuc counter: counter-screen for HSP90 inhibitors: inhibitors of firefly luciferase; AID 1847; 2,300 compounds, 48% hits; purified native firefly luciferase, luminescence; inhibition, % at 5.9 µM; shares compounds with HSP90 refold inh;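 active = inhibition above the mean inhibition of all tested sample wells plus 3 SD, cut at about 10% in these data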
Target sequence (P08659 whole entry, looked up): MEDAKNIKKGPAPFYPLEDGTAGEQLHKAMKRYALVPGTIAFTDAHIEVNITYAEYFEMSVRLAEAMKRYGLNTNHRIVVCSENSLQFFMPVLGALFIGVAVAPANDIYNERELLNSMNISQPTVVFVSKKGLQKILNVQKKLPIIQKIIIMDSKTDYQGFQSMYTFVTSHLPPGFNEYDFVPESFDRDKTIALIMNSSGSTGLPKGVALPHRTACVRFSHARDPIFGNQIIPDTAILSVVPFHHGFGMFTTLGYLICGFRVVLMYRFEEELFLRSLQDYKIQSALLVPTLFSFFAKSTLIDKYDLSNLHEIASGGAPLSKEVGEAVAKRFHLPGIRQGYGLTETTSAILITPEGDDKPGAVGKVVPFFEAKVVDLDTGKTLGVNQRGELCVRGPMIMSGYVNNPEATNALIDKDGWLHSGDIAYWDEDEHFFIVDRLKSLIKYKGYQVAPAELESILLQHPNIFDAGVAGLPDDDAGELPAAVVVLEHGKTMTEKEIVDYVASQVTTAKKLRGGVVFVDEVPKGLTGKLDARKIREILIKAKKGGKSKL
NS3 helicase cf: confirmation of Hepatitis C virus NS3 helicase inhibitors; shares compounds with NS3 helicase inh; NS3 helicase DNA unwinding, Cy5 molecular beacon fluorescence; inhibition, % at 10.9 µM; 1,600 compounds, 31% hits; AID 1943;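 active = inhibition above the mean of all tested compounds plus 3 SD, cutoff set per campaign, cut at about 36% in these data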
DNA FID counter-2: counter-screen for HCV NS3 helicase inhibitors: DNA intercalator displacement | DNA fluorescent intercalator displacement, fluorescence | 1,600 compounds, 4% hits | inhibition, % at 7.9 µM | shares compounds with NS3 helicase inh | AID 1945;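 note: higher means more displacement of ethidium bromide from the DNA hairpin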
Hits are given with their value; . = inactive; ? = inconclusive; / = no result given. Cut-off read from the data, not from the text of the source, unless noted: active = inhibition above about 37%; inactive = the rest.

SMILES | HSF1 inhib | DNA FID counter-1 | HSF1 activator | HSP90 refold inh | NS3 helicase inh | HCV core dimer | HSP90 inh confirm | FLuc counter | others
C/C(=N/Nc1ccc([N+](=O)[O-])cc1)c1c[nH]c2ccccc12 | . | . | . | . | . | / | / | /
CCOc1ccc(C(=O)NCCc2ccccc2)cc1 | . | . | . | 23 | . | . | 66 | 55
O=C(Nc1cccc(F)c1)NC1CCN(Cc2ccccc2)CC1 | . | . | . | . | . | . | / | /
Cc1ccc2nc(NC(=O)c3ccc(-c4nc5ccccc5s4)s3)sc2c1 | / | . | / | . | . | . | / | /
Cn1c2ccccc2c(=O)n2c(=O)c3ccccc3cc12 | . | . | . | 19 | . | . | 23 | .
COc1cc(C(c2c(C)[nH][nH]c2=O)c2c(C)[nH][nH]c2=O)ccc1OC(=O)c1cccc([N+](=O)[O-])c1 | / | . | / | . | . | . | / | /
COc1ccc(CNC(=O)c2ccc(N(C)S(=O)(=O)c3ccc(C)cc3)cc2)cc1 | . | . | . | . | . | . | / | /
Cc1ccc(-c2nc3ccc(Cl)cc3n2OC(C)C(=O)O)cc1 (stereo unspecified) | . | . | . | 62.0 | . | . | . | .
C=CCN=c1scc(-c2ccco2)n1/N=C/c1ccc(O)c(O)c1O | . | . | . | 17.2 | 40.1 | . | 24.5 | . | NS3 helicase cf=.;DNA FID counter-2=.
Cc1ccc(C(=O)Nc2ccc3c(c2)OCO3)cc1 | . | . | . | 66.3 | 37.8 | . | 52.0 | 38.1 | NS3 helicase cf=.;DNA FID counter-2=.
COc1ccccc1-c1noc(CSc2nc(N)cc(=O)[nH]2)n1 | . | . | . | . | . | . | / | /
FC(F)(F)c1nnc(-c2ccccc2)nc1Sc1ccc(Cl)cc1 | . | . | . | . | . | . | / | /
COc1cccc(NC(=O)CSc2nc3c(c(=O)n2C)SC(C)C3)c1 (stereo unspecified) | . | . | . | . | . | . | / | /
O=C1N/C(=C\c2nc3ccccc3s2)c2ccccc21 | . | . | . | 21.2 | . | . | 52.8 | 25.2
COc1cc(NC(=O)COC(=O)CCc2cc(OC)c(OC)c(OC)c2)cc(OC)c1 | . | . | . | . | . | . | / | /
C=COC(=O)CSc1nc(-c2cccs2)ccc1C#N | / | . | / | 33.3 | 47.5 | . | . | . | NS3 helicase cf=.;DNA FID counter-2=.
Cc1c(C(=O)O)cccc1-c1ccc(/C=C2\SC(=O)NC2=O)o1 | . | . | . | 28.7 | 45.4 | . | 39.3 | 16.8 | NS3 helicase cf=.;DNA FID counter-2=.
Cn1cccc1/C=C1\CCc2ccccc2C1=O | . | . | . | 39 | . | . | 64 | 67
O=C1NC(=O)/C(=C/C(=O)N2CCOCC2)S1 | . | . | . | . | . | . | / | /
CC(/C=N/NC(=O)c1ccncc1)=C\c1ccccc1 | . | . | . | . | . | . | / | /
CN1CCN(c2ccc(NC(=O)N3CCc4ccccc43)cc2)CC1 | -85 | . | . | 72 | . | . | 71 | 61
O=C(Nc1cccc(O)c1)c1cc(-c2ccc3c(c2)OCO3)on1 | . | . | . | 68 | . | . | 92 | 85
COc1ccc2cc(-c3cc(C(=O)O)c4ccccc4n3)ccc2c1 | . | . | . | 28.2 | 39.7 | . | 64.3 | 37.8 | NS3 helicase cf=45.2;DNA FID counter-2=.
O=C(O)c1cccc(S(=O)(=O)Nc2ccc(OCc3ccccc3)cc2)c1 | . | . | . | . | . | . | / | /
CNc1nc(-c2ccc3c(c2)CCN3C(=O)c2ccc(F)cc2)cs1 | / | . | / | 19 | . | / | . | .
SMILES | HSF1 inhib | DNA FID counter-1 | HSF1 activator | HSP90 refold inh | NS3 helicase inh | HCV core dimer | HSP90 inh confirm | FLuc counter | others
COc1ccc(-n2ncc3c(N4CCN(c5cccc(C)c5C)CC4)ncnc32)cc1 | . | . | . | . | . | . | / | /
O=C(c1ccc(-c2nc3ccccc3s2)s1)N1CCOCC1 | . | . | . | 63.8 | . | . | 84.8 | 79.0
O=C(NC(=S)Nc1ccc(-c2ccc(CO)o2)cc1)c1cccs1 | . | . | . | 23.9 | 36.8 | 51.1 | . | . | NS3 helicase cf=39.7;DNA FID counter-2=.
CCN(Cc1ccccc1)S(=O)(=O)c1c(C)[nH]c(C)c1C(=O)N1CCCC1 | . | . | . | . | . | . | / | /
CN1C(=O)Nc2cccc3cccc1c23 | . | . | . | 21.2 | 41.5 | . | . | . | NS3 helicase cf=.;DNA FID counter-2=.
COc1cc(/C=C/[N+](=O)[O-])ccc1OCc1cccc(C(=O)O)c1 | . | . | . | 62.9 | 36.0 | / | 50.6 | . | NS3 helicase cf=68.7;DNA FID counter-2=.
CCN(CC)c1ccc2nc3c4ccccc4c(=O)cc-3oc2c1 | -62.8 | . | . | 46.9 | 71.3 | / | 48.0 | 32.4 | NS3 helicase cf=101.5;DNA FID counter-2=.
COc1ccc(CCNC(=O)c2ccc(CS(=O)Cc3ccc(Cl)cc3)o2)cc1OC (stereo unspecified) | . | . | . | . | . | . | / | /
Oc1c(C=Nc2ccc(Cl)cn2)sc2ccccc12 | . | . | . | 24 | . | . | 42 | 18
Cc1ccc2cccc(NC(=S)NC(=O)c3ccccc3)c2n1 | . | . | . | . | . | . | / | /
COc1ccc(-c2csc(Nc3ccccn3)n2)cc1OC | . | . | . | . | . | . | / | /
CC(=O)CSc1ccc(-c2nc3cc(C)c(C)cc3[nH]2)cn1 | . | . | . | 69 | . | . | 91 | 57
O=C(O)c1cccc(NC(=S)NC(=O)c2ccc3ccccc3c2)c1 | -70.9 | . | . | 64.2 | 40.7 | . | 71.0 | 48.6 | NS3 helicase cf=58.3;DNA FID counter-2=.
COC(=O)c1cnn(-c2ccc(F)cc2F)c1/C=N/NC(N)=S | . | . | . | . | . | . | / | /
CCCCNC(=O)c1onc(CSc2ccccc2)c1C(=O)O | . | . | . | . | . | . | / | /
Oc1c(C=Nc2ccccc2)sc2ccccc12 | . | . | . | 38 | . | . | 84 | 80
O=C(NN1CCCCC1)c1cccc(COc2ccc(Cl)cc2)c1 | . | . | . | . | . | . | / | /
CC(=O)Nc1ccc(NC(=O)c2ccccc2N(C)S(=O)(=O)c2ccc(C)cc2)cc1 | . | . | . | . | . | . | / | /
CCN(C(=O)CN1CCN(c2cccc(C(F)(F)F)c2)CC1)c1c(N)n(Cc2ccccc2)c(=O)[nH]c1=O | . | . | . | . | . | . | / | /

Compound activity (PubChem BioAssay)
